Source: paper PMC2761767 (Journal of medicinal chemistry, 2009)
Where two headings read alike, the source gives them in different places.

What was measured:
Hep 3B (hepatoma) cells = assay: MTT cytotoxicity assay, Hep 3B; format: cell-based, human; details: read-out: IC50, in vitro cytotoxicity, Hep 3B, Hep 3B cells
[1] = test system: HCT-116 (colon cancer) cells; assay: MTT cytotoxicity assay, HCT-116; format: cell-based, human; details: read-out: IC50, in vitro cytotoxicity, HCT-116, HCT-116 cells
HL-60 (leukemia) cells = assay: MTT cytotoxicity assay, HL-60; format: cell-based, human; details: read-out: IC50, in vitro cytotoxicity, HL-60, HL-60 cells
[2] = test system: seven human cancer cell lines (HL-60, HCT-116, A549, Hep 3B, KB, KB-VIN, DU145); assay: In vitro cytotoxicity, all seven cancer cell lines together; format: cell-based; details: read-out: IC50 values, range over all seven cancer cell lines
[3] = test system: KB-VIN (p-glycoprotein-expressing epidermoid carcinoma of the nasopharynx) cells; assay: SRB cytotoxicity assay, KB-VIN; format: cell-based, human; details: read-out: IC50, in vitro cytotoxicity, Kb-VIN, KB-VIN cells (vincristine-resistant)
How it was run: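 For A549, KB, KB-VIN and DU145, an SRB assay was used. Cells were exposed to the test compound or DMSO, fixed with 10% TCA and stained with 0.4% (w/v) SRB in 1% acetic acid. Unbound dye was washed out with 1% acetic acid, bound dye solubilized in 10 mM Trizma base, and absorbance read at 515 nm.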

[4] = test system: A549 (non-small cell lung carcinoma) cells; assay: SRB cytotoxicity assay, A549; format: cell-based, human; details: read-out: IC50, in vitro cytotoxicity, A549
How it was run: (§1)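 Cells exposed to test compound or DMSO vehicle for the stated periods, then fixed with 10% TCA. Staining used 0.4% (w/v) sulforhodamine B in 1% acetic acid, with unbound dye washed out in 1% acetic acid. Bound dye was dissolved in 10 mM Trizma base and absorbance read at 515 nm. IC50 taken from the resulting absorbance data.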

[5] = test system: KB (epidermoid carcinoma of the nasopharynx) cells; assay: SRB cytotoxicity assay, KB; format: cell-based, human; details: read-out: IC50, in vitro cytotoxicity, KB
How it was run: as §1

[6] = test system: DU145 (prostate cancer) cells; assay: SRB cytotoxicity assay, DU145; format: cell-based, human; details: read-out: IC50, in vitro cytotoxicity, DU145
How it was run: as §1

tubulin = assay: Inhibition of [3H]colchicine binding to tubulin; details: 1 µM tubulin, 5 µM [3H]colchicine, 10 min at 37 °C; for Inhibition of Colchicine Binding % inhibition at tested concentration, 1 µM: 1 µM inhibitor; for Inhibition of Colchicine Binding % inhibition at tested concentration, 5 µM: 5 µM inhibitor
OVCAR-3 xenograft = details: ip, once weekly for 3 courses, cited from earlier work
[7] = ip, once weekly for 3 courses; prior in vivo study; cited from earlier work
[8] = test system: 60 human tumor cell lines; assay: NCI screening against 60 human tumor cell lines; format: cell-based
[9] = mice model, unpublished data
[10] = test system: HL-60, HCT-116, H226, A549, Hep G2 and A498 cancer cell lines; assay: Cytotoxicity of deacetylated amides 46-53; format: cell-based; details: read-out: IC50 values, cytotoxicity

In the case of “2-(1-Anthracenyl)-6,7-methylenedioxyquinolin-4-one [Compound 45]”, the IC50 (Hep 3B (hepatoma) cells) is reported as 2200 nM, the IC50 [1] is reported as 1600 nM and the IC50 (HL-60 (leukemia) cells) is reported as 530 nM.

Work on “2-(1-Naphthalenyl)-6,7-methylenedioxyquinolin-4-one [Compound 39]” yielded an IC50 [2] of 70 to 190 nM, an IC50 [3] of 190 nM and an IC50 [4] of 130 nM. The IC50 [5] was 130 nM, the IC50 [6] was 130 nM and the “Inhibition of Colchicine Binding % inhibition at tested concentration, 1 µM” value (tubulin) was 33%. The “Inhibition of Colchicine Binding % inhibition at tested concentration, 5 µM” value (tubulin) was 67%, the IC50 (Hep 3B (hepatoma) cells) was 70 nM and the IC50 [1] was 70 nM. It also gave an IC50 (HL-60 (leukemia) cells) of 70 nM.

In the case of “2-(2-Benzo[b]furyl)-6,7-methylenedioxyquinolin-4-one [Compound 38]”, the IC50 [3] is reported as > 1000 nM, the IC50 [4] is reported as > 1000 nM and the IC50 [5] is reported as > 1000 nM. The IC50 [6] was > 1000 nM, the IC50 (Hep 3B (hepatoma) cells) was > 1000 nM and the IC50 [1] was > 1000 nM. The IC50 (HL-60 (leukemia) cells) was > 1000 nM.

In the case of “2-(2-Benzo[b]thienyl)-6,7-methylenedioxyquinolin-4-one [Compound 36]”, the IC50 [3] is reported as > 1000 nM, the IC50 [4] is reported as > 1000 nM and the IC50 [5] is reported as > 1000 nM. For the same molecule, the IC50 [6] was > 1000 nM, the IC50 (Hep 3B (hepatoma) cells) was > 1000 nM and the IC50 [1] was > 1000 nM. For the same molecule, the IC50 (HL-60 (leukemia) cells) was > 1000 nM.

In the case of “2-(2-Naphthalenyl)-6,7-methylenedioxyquinolin-4-one [Compound 40]”, the IC50 [3] is reported as > 1000 nM, the IC50 [4] is reported as > 1000 nM and the IC50 [5] is reported as > 1000 nM. The IC50 [6] was > 1000 nM, the IC50 (Hep 3B (hepatoma) cells) was > 1000 nM and the IC50 [1] was > 1000 nM. It also gave an IC50 (HL-60 (leukemia) cells) of 500 nM.

For “2-(2-Quinolinyl)-6,7-methylenedioxyquinolin-4-one [Compound 43]”, the IC50 [3] was > 5000 nM, the IC50 [4] was > 5000 nM and the IC50 [5] was > 5000 nM. The IC50 [6] was > 5000 nM, the IC50 (Hep 3B (hepatoma) cells) was > 5000 nM and the IC50 [1] was > 5000 nM. The IC50 (HL-60 (leukemia) cells) was > 5000 nM.

In the case of “2-(2-fluorophenyl)-6,7-methylenedioxyquinolin-4-one [CHM-1]”, the “Extension of life span of tumor-bearing mice” value (“Extension” below) (OVCAR-3 xenograft; 79 mg/kg) is listed as 79%, the “Extension” value (OVCAR-3 xenograft; 134 mg/kg) is listed as 133% and the “Extension” value (OVCAR-3 xenograft; 200 mg/kg) is listed as 124%. For the same molecule, the “Maximum tolerated dose (MTD)” value [7] was > 200 mg/kg.

In the case of “2-(3-Benzo[b]furyl)-6,7-methylenedioxyquinolin-4-one [Compound 37]”, the “Growth inhibition, NCI preliminary screening” value ([8]; HCC-2998, KM-12, SF-539, SNB-75, SK-MEL-5, IGROV1, OVCAR-3) is reported as “significantly inhibited the growth”, the “Cytotoxicity against leukemia cell lines, NCI preliminary screening” value ([8]; many leukemia cell lines (Figure 5)) is reported as “potent selective cytotoxicity” and the IC50 [3] is reported as 590 nM. It also gave an IC50 [4] of 2980 nM, an IC50 [5] of 1050 nM and an IC50 [6] of 1870 nM. The “Inhibition of Colchicine Binding % inhibition at tested concentration, 1 µM” value (tubulin) was 39%, the “Inhibition of Colchicine Binding % inhibition at tested concentration, 5 µM” value (tubulin) was 51% and the IC50 (Hep 3B (hepatoma) cells) was 90 nM. The IC50 [1] was 50 nM and the IC50 (HL-60 (leukemia) cells) was 30 nM.

With “2-(3-Benzo[b]thienyl)-6,7-methylenedioxyquinolin-4-one [Compound 1]” the IC50 [3] was > 250 nM, the IC50 [4] was > 250 nM and the IC50 [5] was > 250 nM. The IC50 [6] was > 250 nM, the “Inhibition of Colchicine Binding % inhibition at tested concentration, 1 µM” value (tubulin) was 25% and the “Inhibition of Colchicine Binding % inhibition at tested concentration, 5 µM” value (tubulin) was 61%. It also gave an IC50 (Hep 3B (hepatoma) cells) of 60 nM, an IC50 [1] of 140 nM and an IC50 (HL-60 (leukemia) cells) of 170 nM.

With “2-(3-Quinolinyl)-6,7-methylenedioxyquinolin-4-one [Compound 42]” the IC50 [3] was > 100 nM, the IC50 [4] was > 100 nM and the IC50 [5] was > 100 nM. For the same molecule, the IC50 [6] was > 100 nM, the IC50 (Hep 3B (hepatoma) cells) was > 100 nM and the IC50 [1] was > 100 nM. For the same molecule, the IC50 (HL-60 (leukemia) cells) was > 100 nM.

With “2-(4-Quinolinyl)-6,7-methylenedioxyquinolin-4-one [Compound 41]” the IC50 [3] was > 5000 nM, the IC50 [4] was > 5000 nM and the IC50 [5] was > 5000 nM. For the same molecule, the IC50 [6] was > 5000 nM, the IC50 (Hep 3B (hepatoma) cells) was > 5000 nM and the IC50 [1] was > 5000 nM. The IC50 (HL-60 (leukemia) cells) was > 5000 nM.

With “2-(5-Quinolinyl)-6,7-methylenedioxyquinolin-4-one [Compound 44]” the IC50 [3] was > 10000 nM, the IC50 [4] was > 10000 nM and the IC50 [5] was > 10000 nM. The IC50 [6] was > 10000 nM, the IC50 (Hep 3B (hepatoma) cells) was > 10000 nM and the IC50 [1] was > 10000 nM. The IC50 (HL-60 (leukemia) cells) was > 10000 nM.

In the case of `COc1cccc(-c2cc(O)c3cc(N4CCCC4)ccc3n2)c1` [B, 2-(3-methoxyphenyl)-6-pyrrolinylquinolin-4-one], the “Antitumor activity against the OVCAR-3 xenograft model” value (OVCAR-3 xenograft; at MTD 25 mg/kg, prior in vivo study) is listed as “moderate antitumor activity” and the “Maximum tolerated dose (MTD)” value [7] is listed as 25 mg/kg.

With `O=P([O-])(O)Oc1cc(-c2ccccc2F)nc2cc3c(cc12)OCO3.[Na+]` [CHM-1-P-Na] the “Metabolism of the 6,7-methylenedioxy moiety” value [9] was “metabolized to an ortho-quinone”.

For `O=C(Nc1ccc2c(c1)OCO2)c1csc2ccccc12` [Compound 46, N-(1,3-Benzodioxol-5-yl)-1-benzothiophene-3-carboxamide], the IC50 [10] was > 10000 nM.

In the case of `O=C(Nc1ccc2c(c1)OCO2)c1ccc2ccccc2c1` [Compound 50, N-(1,3-Benzodioxol-5-yl)naphthalene-2-carboxamide], the IC50 [10] is reported as > 10000 nM.

With `O=C(Nc1ccc2c(c1)OCO2)c1ccnc2ccccc12` [Compound 51, N-(1,3-Benzodioxol-5-yl)quinoline-4-carboxamide] the IC50 [10] was > 10000 nM.

With `O=C(Nc1ccc2c(c1)OCO2)c1cccc2ncccc12` [Compound 53, N-(1,3-Benzodioxol-5-yl)quinoline-5-carboxamide] the IC50 [10] was > 10000 nM.
